Activity, inhibition and viability data for five compounds are collected here from ChEMBL document CHEMBL5712884, “S-Adenosyl-L-methionine-competitive inhibitors of the histone methyltransferase EZH2 induce autophagy and enhance drug sensitivity in cancer cells” (Anticancer Drugs, 2015).

For data set [1], the system named is MDA-MB-231. Nature of the data set: Induction of autophagy in human MDA-MB-231 cells assessed as induction of LC3-II accumulation at 10 umol/L for 48 hrs by Western blot analysis. The settings on record: dose 10.0 µmol/L. On the technique in general: Immunoblotting shows a protein as a band on a membrane.
Data set [2] has as its system HepG2. Description: Cytotoxicity against human HepG2 cells assessed as effect on cell viability incubated for 72 hrs by MTT analysis. The class given is functional, cell-based. Summed up: (§1)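 Cells in DMEM with 10% FBS at 37°C, 5% CO2, plated in 96-well plates and drug-treated for 72 h. MTT 0.5 mg/ml added for 4 h, formazan dissolved in DMSO, absorbance read at 550 nm. Means and SDs; Student's t-test.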

The target in data set [3] is Histone-lysine N-methyltransferase EZH2 (Homo sapiens) (UniProt Q15910). Description: Inhibition of EZH2 in human A549 cells assessed as reduction in H3K27-me3 level at 20 umol/L incubated for 72 hrs by Western blot analysis. The settings on record: dose 20.0 µmol/L. The class given is cell-based.
Chain of Histone-lysine N-methyltransferase EZH2 (Homo sapiens) (Q15910 whole entry, looked up): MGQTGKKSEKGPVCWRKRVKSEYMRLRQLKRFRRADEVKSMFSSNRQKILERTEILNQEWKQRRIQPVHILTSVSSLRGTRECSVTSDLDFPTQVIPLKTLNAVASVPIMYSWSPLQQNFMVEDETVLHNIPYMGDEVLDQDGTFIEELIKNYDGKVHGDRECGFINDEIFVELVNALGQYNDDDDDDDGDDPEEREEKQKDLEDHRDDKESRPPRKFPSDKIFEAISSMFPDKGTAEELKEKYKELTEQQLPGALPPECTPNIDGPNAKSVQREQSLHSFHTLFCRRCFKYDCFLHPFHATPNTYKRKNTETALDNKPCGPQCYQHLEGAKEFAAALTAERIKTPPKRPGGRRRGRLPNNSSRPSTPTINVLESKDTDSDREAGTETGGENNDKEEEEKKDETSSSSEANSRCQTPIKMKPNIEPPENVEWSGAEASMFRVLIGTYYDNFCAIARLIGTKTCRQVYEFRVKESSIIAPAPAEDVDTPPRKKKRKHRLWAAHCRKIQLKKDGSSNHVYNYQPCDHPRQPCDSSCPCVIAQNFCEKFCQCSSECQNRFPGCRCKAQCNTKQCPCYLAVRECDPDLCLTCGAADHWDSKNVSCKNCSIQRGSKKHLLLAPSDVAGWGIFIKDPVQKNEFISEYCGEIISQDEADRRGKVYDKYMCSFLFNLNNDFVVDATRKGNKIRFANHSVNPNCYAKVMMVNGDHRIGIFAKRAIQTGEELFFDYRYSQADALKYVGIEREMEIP
The test system of data set [4] is MDA-MB-231. Nature of the data set: Induction of autophagy in human MDA-MB-231 cells assessed as reduction in expression of p62 at 20 umol/L incubated for 24 hrs by Western blot analysis. Format: functional, cell-based. The settings on record: dose 20.0 µmol/L.
Data set [5] concerns A549. Description: […] in human A549 cells assessed as induction of LC3-II accumulation at 10 to 20 umol/L measured after 24 hrs by Western blot analysis. Format: functional, cell-based. The settings on record: dose 10-20 µmol/L. Summed up:
(§2)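 A549 and HepG2 cells drug-treated with or without bafilomycin A1. Lysates made in Tris pH 7.5/NP-40 buffer with protease and phosphatase inhibitors, 25–50 μg run on 7–12% SDS-PAGE, probed for LC3B, ECL detection.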

Data set [6] deals with Histone-lysine N-methyltransferase EZH2 (Homo sapiens) (UniProt Q15910). Nature of the data set: Inhibition of EZH2 in human MDA-MB-231 cells assessed as reduction in H3K27-me3 level at 20 umol/L incubated for 72 hrs by Western blot analysis. The class given is cell-based. The settings on record: dose 20.0 µmol/L.
Data set [7] has as its system HepG2. Nature of the data set: Cytotoxicity against human HepG2 cells assessed as effect on cell viability after 72 hrs by MTT analysis. The class given is functional, cell-based. The method, boiled down:
as §1

In data set [8] the test system is MDA-MB-231. Nature of the data set: Induction of autophagy in human MDA-MB-231 cells assessed as change in total LAMP2 expression at 20 umol/L measured after 24 hrs by Western blot analysis. The class given is toxicity, cell-based. The settings on record: mda-mb-231, 24 h, 20 µM, dose 20 µmol/L.
The test system of data set [9] is MDA-MB-231. Description: Induction of autophagy in human MDA-MB-231 cells assessed as induction of LC3-II accumulation at 10 to 20 umol/L incubated for 24 hrs by Western blot analysis. Format: functional, cell-based. The settings on record: dose 10-20 µmol/L.
Data set [10] concerns MDA-MB-231. Nature of the data set: Induction of apoptosis in human MDA-MB-231 cells assessed as induction of cleavage of caspase-3 at 10 to 20 umol/L incubated for 72 hrs by Western blot analysis. Format: functional, cell-based. The settings on record: dose 10-20 µmol/L.
Data set [11] relates to MDA-MB-231. Nature of the data set: Induction of apoptosis in human MDA-MB-231 cells assessed as induction of cleavage of PARP at 10 to 20 umol/L incubated for 72 hrs by Western blot analysis. The class given is functional, cell-based. The settings on record: dose 10-20 µmol/L.
The test system of data set [12] is HepG2. Description: […] in human HepG2 cells assessed as induction of LC3-II accumulation at 10 to 20 umol/L measured after 24 hrs in presence of bafilomycin A1 by Western blot analysis. The class given is functional, cell-based. The conditions noted are these: dose 10-20 µmol/L. The method, boiled down:
as §2

Data set [13] deals with MDA-MB-231. Nature of the data set: Cytotoxicity against human MDA-MB-231 cells assessed as cell viability at 5 umol/L after 72 hrs by MTT analysis relative to control. Format: functional. The conditions noted are these: MDA-MB-231, 72 h, dose 5 µmol/L, read-out: Activity. Summed up:
as §1

In data set [14] the test system is MDA-MB-231. Description: Cytotoxicity against human MDA-MB-231 cells assessed as reduction in cell viability at >5 umol/L after 72 hrs by MTT analysis. The class given is functional, cell-based. The settings on record: dose > 5.0 µmol/L. The method, boiled down: as §1
The subject of data set [15] is A549. Nature of the data set: […] in human A549 cells assessed as induction of LC3-II accumulation at 10 to 20 umol/L measured after 24 hrs in presence of bafilomycin A1 by Western blot analysis. Format: functional, cell-based. The conditions noted are these: dose 10-20 µmol/L. The method, boiled down: as §2
Data set [16] has as its system HepG2. Description: Potentiation of sorafenib-induced anticancer activity in human HepG2 cells at 10 umol/L measured after 72 hrs by MTT assay. The class given is functional, cell-based. The settings on record: dose 10.0 µmol/L. Summed up: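 HepG2 cells given a range of sorafenib doses, with or without 10 μmol/l compound, for 72 h. Viability by MTT (0.5 mg/ml, 4 h, DMSO, A550). Student's t-test against untreated cells.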
(In general: Tetrazolium assays rely on reduction of a dye to a coloured formazan, in cell work by metabolically active cells.)

The target of data set [17] is Histone-lysine N-methyltransferase EZH2 (Homo sapiens) (UniProt Q15910). Description: Inhibition of EZH2 in human HepG2 cells assessed as reduction in H3K27-me3 level at 20 umol/L incubated for 72 hrs by Western blot analysis. The class given is cell-based. The conditions noted are these: dose 20.0 µmol/L.
The test system of data set [18] is HepG2. Nature of the data set: […] in human HepG2 cells assessed as induction of LC3-II accumulation at 10 to 20 umol/L measured after 24 hrs by Western blot analysis. Format: functional, cell-based. The settings on record: dose 10-20 µmol/L. Summed up:
as §2

Data set [19] deals with HepG2. Description: Potentiation of sorafenib-induced anticancer activity in human HepG2 cells assessed as increase in cleaved PARP expression at 10 umol/L measured after 72 hrs by Western blot analysis. The class given is functional, cell-based. The settings on record: dose 10.0 µmol/L. Summed up:
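HepG2 cells given 5 μmol/l sorafenib, with or without 10 μmol/l compound, for 72 h. Whole-cell lysates immunoblotted for PARP1, LC3B and β-actin.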

The subject of data set [20] is MDA-MB-231. Description: Induction of autophagy in human MDA-MB-231 cells assessed as change in total LAMP2 expression at 20 umol/L measured after 24 hrs in presence of bafilomycin A1 by Western blot analysis. Format: toxicity, cell-based. The settings on record: mda-mb-231, 24 h, 20 µM, dose 20 µmol/L.
Data set [21] has as its system HepG2. Nature of the data set: Induction of autophagy in human HepG2 cells assessed as accumulation of LC3-II at 10 umol/L measured after 24 hrs by Western blot analysis. The class given is functional, cell-based. The settings on record: dose 10.0 µmol/L. The method, boiled down:
(§3)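 HepG2 cells given 2.5–10 μmol/l sorafenib for 24 h; whole-cell lysates immunoblotted for EZH2, LC3B and GAPDH, with ECL detection.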

Data set [22] relates to HepG2. Description: Anticancer activity in human HepG2 cells assessed as inhibition of EZH2 expression measured after 24 hrs by Western blot analysis. The class given is functional, cell-based. The settings on record: dose 2.5-10 µmol/L. Summed up:
as §3

Data set [23] relates to MDA-MB-231. Nature of the data set: […] in human MDA-MB-231 cells assessed as induction of LC3-II accumulation at 1 umol/L for 48 hrs by Western blot analysis. The conditions noted are these: dose 1.0 µmol/L. The class given is functional, cell-based.

Calls of active or inactive are those of the source. The rule behind the calls is not given here.

Take `COc1ccc2cc3[n+](cc2c1OC)CCc1cc2c(cc1-3)OCO2`: in the data set on MDA-MB-231 [1], the outcome was Active.
The same measure, in the same setting: next, `CCCc1cc(C)[nH]c(=O)c1CNC(=O)c1cc(-c2ccc(N3CCN(C(C)C)CC3)nc2)cc2c1cnn2C(C)C`: “Active”.
As for `Nc1nccc2c1ncn2[C@@H]1C=C(CO)[C@@H](O)[C@H]1O`, the result with HepG2 [2], in the data set with MDA-MB-231 [4], in the data set with HepG2 [7] and with MDA-MB-231 [11] was Active. Further, the inhibition entry in data set [3], in [6] and in data set [17] was “Active” in each case. In addition, the outcome in the data set on A549 [5], in the data set on MDA-MB-231 [9], in the data set on MDA-MB-231 [10], in the data set with HepG2 [12], in the data set with MDA-MB-231 [14] and with A549 [15] was inactive. Besides, the outcome in the data set on HepG2 [16], in the data set with HepG2 [18] and with HepG2 [19] was inactive. For the same compound, the Activity result with MDA-MB-231 [8] and in the data set with MDA-MB-231 [20] was “Non-Toxic” in each case. Besides, in the data set with MDA-MB-231 [13], the viability at 5 µM was 67%.
Take `CNC(=O)c1cc(Oc2ccc(NC(=O)Nc3ccc(Cl)c(C(F)(F)F)c3)cc2)ccn1`: the outcome with HepG2 [21] was Active. The inhibition result with HepG2 [22] is “Active”.
In the case of `CC(=O)O[C@H]1C(=O)[C@@]2(C)[C@H]([C@H](OC(=O)c3ccccc3)[C@]3(O)C[C@H](OC(=O)[C@H](O)[C@@H](NC(=O)c4ccccc4)c4ccccc4)C(C)=C1C3(C)C)[C@]1(OC(C)=O)CO[C@@H]1C[C@@H]2O`, the result with MDA-MB-231 [23] was Active.
